Experimental data as given in PMC10785664 (ACS Omega, 2023).

System: A549 cells
Test: MTT cell viability, antiproliferative action on A549 cells
Type: cell-based
Conditions: Homo sapiens, A549, 72 h, read-out: % cell viability
Outline: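 A549 cells in DMEM with 10% FBS and 1% penicillin-streptomycin (37 °C, 5% CO₂) were grown to 90% confluence, seeded at 2.5 × 10⁴ cells/mL in 96-well plates and left 24 h. Dosing solutions at 25, 50 and 100 µg/mL in PBS/0.2% DMSO were added in triplicate, followed by 72 h incubation. MTT (5 mg/mL) was added for 4 h, then acid-isopropanol overnight. A570/620 was read; viability was blank-corrected relative to untreated controls.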

CC(=O)O[C@H]1C(=O)[C@@]2(C)[C@H]([C@H](OC(=O)c3ccccc3)[C@]3(O)C[C@H](OC(=O)[C@H](O)[C@@H](NC(=O)c4ccccc4)c4ccccc4)C(C)=C1C3(C)C)[C@]1(OC(C)=O)CO[C@@H]1C[C@@H]2O [PTX, paclitaxel]
viability at 25 µg/mL: 31.2%
viability at 50 µg/mL: 26.5%
viability at 100 µg/mL: 20.2%
